Test [1] has as its system S. aureus SH1000 sensitive strain. Kind of test: MIC against S. aureus SH1000 sensitive strain. In kind it is cell-based, Staphylococcus aureus. The settings on record: for MIC: Staphylococcus aureus, read-out: MIC S. aureus Sensitive SH1000.
Another test concerns the target S. pneumonia PheRS (Streptococcus pneumoniae, UniProt Q97S36). Kind of test: tRNA aminoacylation scintillation proximity assay, S. pneumonia PheRS. It is filed as biochemical. A digest of the protocol: (§1)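 E. coli tRNA was added and incubated 1 h at 37 °C, then stopped with EDTA. Poly-L-lysine yttrium silicate SPA beads in citric acid were added for 1 h before scintillation counting. DMSO-only controls were included, and IC50 came from a sigmoidal dose-response fit.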
On the technique in general: Scintillation proximity formats need no separation of bound from free tracer.

Another test has as its target P. aeruginosa PheRS (Pseudomonas aeruginosa, UniProt Q9I0A3). Kind of test: tRNA aminoacylation scintillation proximity assay, P. aeruginosa PheRS. In kind it is biochemical. A digest of the protocol:
as §1

In test [2] the test system is S. aureus ATCC 29213 sensitive. Kind of test: MIC by microbroth dilution. In kind it is cell-based. A digest of the protocol:
(§2)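 Broth microdilution per international standard ISO […]. The panel covered clinical isolates and NCTC/ATCC control organisms, including resistant phenotypes, and ampicillin was run alongside as comparator.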
(Dilution methods test growth across graded concentrations, often in twofold steps.)

Test [3] deals with S. aureus NCTC 12493 mecA resistant. Kind of test: MIC by microbroth dilution. In kind it is cell-based. A digest of the protocol: as §2
Test [4] deals with K. pneumoniae 21856 sensitive. Kind of test: MIC by microbroth dilution. It is filed as cell-based, Klebsiella pneumoniae. A digest of the protocol: as §2
In test [5] the test system is P. mirabilis NCTC 10975 sensitive. Kind of test: MIC by microbroth dilution. It is filed as cell-based, Proteus mirabilis. A digest of the protocol:
as §2

The subject of test [6] is P. aeruginosa ATCC 27853 sensitive. Kind of test: MIC by microbroth dilution. It is filed as cell-based, Pseudomonas aeruginosa. A digest of the protocol:
as §2

Test [7] relates to S.enteritidis8204 sensitive. Kind of test: MIC by microbroth dilution. In kind it is cell-based, Salmonella enteritidis. A digest of the protocol: as §2
The test system of a further test is A.baumannii572 sensitive. Kind of test: MIC by microbroth dilution. In kind it is cell-based, Acinetobacter baumannii. A digest of the protocol:
as §2

Test [8] relates to B.cepacia NCTC 10661 sensitive. Kind of test: MIC by microbroth dilution. In kind it is cell-based. A digest of the protocol:
as §2

In test [9] the test system is E. faecalisATCC 29212 sensitive. Kind of test: MIC by microbroth dilution. It is filed as cell-based, Enterococcus faecalis. A digest of the protocol: as §2
Test [10] has as its system E. faecalis NCTC 12201 vanA resistant. Kind of test: MIC by microbroth dilution. It is filed as cell-based, Enterococcus faecalis. A digest of the protocol: as §2
For test [11], the system named is E. faecalis ATCC 51299 vanB resistant. Kind of test: MIC by microbroth dilution. It is filed as cell-based, Enterococcus faecalis. A digest of the protocol: as §2
Test [12] has as its system E. coli ATCC 25922 sensitive. Kind of test: MIC by microbroth dilution. In kind it is cell-based. A digest of the protocol:
as §2

The test system of test [13] is E. faecium 16568 sensitive. Kind of test: MIC by microbroth dilution. The conditions noted are these: Enterococcus faecium. It is filed as cell-based. A digest of the protocol: as §2
For test [14], the system named is the tested bacteria (variety of clinically important pathogens). Kind of test: MIC by microbroth dilution, summary in text for the panel of pathogens. It is filed as cell-based. The settings on record: read-out: MIC, no inhibitory activity.
The subject of test [15] is E. faecalis sensitive and vanA and vanB resistant strains. Kind of test: MIC by microbroth dilution, summary in text for E. faecalis strains. In kind it is cell-based. The conditions noted are these: Enterococcus faecalis, read-out: moderate inhibitory activity (MIC). A digest of the protocol:
as §2

Where [16] appears, read: Staphylococcus aureus, ATCC29213.
[17] abbreviates: Staphylococcus aureus, NCTC12493.
[18] abbreviates: Pseudomonas aeruginosa, ATCC27853.
Where [19] appears, read: Enterococcus faecalis, ATCC29212.
The mark [20] stands for this setting: Enterococcus faecalis, NCTC12201.
[21] abbreviates: Enterococcus faecalis, ATCC51299.

As usually defined, the MIC is the smallest concentration in the dilution series that meets the test's criterion for growth inhibition. A word on the pIC50: it is the IC50 on a negative log10 scale, so that one unit is a factor of ten.

The structures appear in SMILES notation. pIC50: −log10 of the molar value. ≈ marks a conversion by molar mass, not a printed value. Like-named read-outs stand apart in the source and are kept apart here.

Sequence of S. pneumonia PheRS (Q97S36 whole entry): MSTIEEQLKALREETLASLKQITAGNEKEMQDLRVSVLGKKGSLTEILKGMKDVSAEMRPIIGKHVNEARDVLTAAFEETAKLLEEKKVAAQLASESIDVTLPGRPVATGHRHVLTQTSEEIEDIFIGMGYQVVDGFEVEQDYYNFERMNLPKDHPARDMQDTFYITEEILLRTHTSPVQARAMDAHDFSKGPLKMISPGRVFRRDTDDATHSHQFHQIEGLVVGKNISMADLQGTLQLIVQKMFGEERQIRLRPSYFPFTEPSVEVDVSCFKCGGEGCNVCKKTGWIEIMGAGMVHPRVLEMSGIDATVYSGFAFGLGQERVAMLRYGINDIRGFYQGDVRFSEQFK
Sequence of S. pneumonia PheRS (Q97S34 whole entry, further chain): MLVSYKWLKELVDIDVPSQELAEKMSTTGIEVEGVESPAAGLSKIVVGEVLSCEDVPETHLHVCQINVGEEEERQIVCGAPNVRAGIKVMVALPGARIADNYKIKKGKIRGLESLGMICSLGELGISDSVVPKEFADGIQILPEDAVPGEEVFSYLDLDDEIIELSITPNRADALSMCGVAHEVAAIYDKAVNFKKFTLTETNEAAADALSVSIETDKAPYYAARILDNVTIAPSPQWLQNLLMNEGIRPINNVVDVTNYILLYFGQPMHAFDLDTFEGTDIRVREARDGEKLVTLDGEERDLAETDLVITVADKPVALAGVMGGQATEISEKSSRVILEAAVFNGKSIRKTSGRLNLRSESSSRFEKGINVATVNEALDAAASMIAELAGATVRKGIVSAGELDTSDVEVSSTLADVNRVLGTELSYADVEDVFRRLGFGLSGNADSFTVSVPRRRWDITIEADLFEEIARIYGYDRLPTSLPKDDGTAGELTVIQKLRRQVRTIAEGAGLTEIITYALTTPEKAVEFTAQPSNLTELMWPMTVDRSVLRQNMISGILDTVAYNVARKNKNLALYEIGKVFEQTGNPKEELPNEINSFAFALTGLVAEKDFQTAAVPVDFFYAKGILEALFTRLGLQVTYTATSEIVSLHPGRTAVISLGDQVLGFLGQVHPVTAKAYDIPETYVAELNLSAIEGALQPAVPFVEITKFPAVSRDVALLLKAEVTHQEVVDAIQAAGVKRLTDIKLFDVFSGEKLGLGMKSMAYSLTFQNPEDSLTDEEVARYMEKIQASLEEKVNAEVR
Sequence of P. aeruginosa PheRS (Q9I0A3 whole entry): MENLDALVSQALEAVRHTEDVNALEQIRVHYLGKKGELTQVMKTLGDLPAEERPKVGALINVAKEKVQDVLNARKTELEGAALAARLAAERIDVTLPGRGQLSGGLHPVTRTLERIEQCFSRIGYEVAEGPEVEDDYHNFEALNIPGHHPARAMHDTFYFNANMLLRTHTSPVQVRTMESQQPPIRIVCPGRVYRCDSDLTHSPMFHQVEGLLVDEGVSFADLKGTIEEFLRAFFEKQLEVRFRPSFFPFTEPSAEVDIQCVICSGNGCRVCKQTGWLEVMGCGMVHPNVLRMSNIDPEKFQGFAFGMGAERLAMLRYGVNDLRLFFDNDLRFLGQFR
Sequence of P. aeruginosa PheRS (Q9I0A4 whole entry partner): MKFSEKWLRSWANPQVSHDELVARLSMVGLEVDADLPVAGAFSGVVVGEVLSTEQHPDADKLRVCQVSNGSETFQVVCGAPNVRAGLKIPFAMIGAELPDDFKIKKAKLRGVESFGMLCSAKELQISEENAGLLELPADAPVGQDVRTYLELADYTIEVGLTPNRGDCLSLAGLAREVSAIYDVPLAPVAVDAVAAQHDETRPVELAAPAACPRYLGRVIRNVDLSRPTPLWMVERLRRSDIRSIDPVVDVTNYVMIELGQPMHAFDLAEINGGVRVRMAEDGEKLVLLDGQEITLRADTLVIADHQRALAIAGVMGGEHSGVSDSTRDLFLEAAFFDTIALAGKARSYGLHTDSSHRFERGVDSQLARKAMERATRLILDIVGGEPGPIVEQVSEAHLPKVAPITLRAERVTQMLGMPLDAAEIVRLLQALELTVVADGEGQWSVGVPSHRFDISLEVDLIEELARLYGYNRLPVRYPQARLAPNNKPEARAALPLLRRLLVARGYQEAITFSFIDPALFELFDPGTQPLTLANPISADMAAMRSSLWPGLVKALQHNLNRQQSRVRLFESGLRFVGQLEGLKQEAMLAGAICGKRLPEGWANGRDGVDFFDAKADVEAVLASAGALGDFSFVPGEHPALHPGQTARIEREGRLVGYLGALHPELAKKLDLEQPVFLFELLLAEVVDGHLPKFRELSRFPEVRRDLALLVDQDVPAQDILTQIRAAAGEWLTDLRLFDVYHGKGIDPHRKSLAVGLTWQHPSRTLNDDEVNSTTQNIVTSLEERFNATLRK

`COc1cc(OC)cc(C(=O)Nc2nnc(CCn3cnc4ccccc43)s2)c1` [11a, N-(5-(2-(1H-benzimidazol-1-yl)ethyl)-1,3,4-thiadiazol-2-yl)-3,5-dimethoxybenzamide]: in test [1], the minimum inhibitory concentration (MIC) was above 128 µg/mL. Besides, the values for the pIC50 on S. pneumonia PheRS and at P. aeruginosa PheRS were 3.46 and 3.13, respectively.
Consider `O=C(Nc1nnc(CCn2cnc3ccccc32)s1)c1ccc(F)cc1` [11b, N-(5-(2-(1H-benzimidazol-1-yl)ethyl)-1.3.4-thiadiazol-2-yl)-4fluorobenzamide], for which the “MIC S. aureus Sensitive SH1000” value in test [1] (S. aureus SH1000 sensitive strain) is above 128 µg/mL. Moreover, the pIC50 is 3.16 on S. pneumonia PheRS (read-out: S. pneumonia PheRS IC50, aminoacylation SPA, 0.2 μM enzyme) and 3.04 at P. aeruginosa PheRS (read-out: P. aeruginosa PheRS IC50, aminoacylation SPA, 0.08 μM enzyme). Besides, the minimal inhibitory concentration (MIC) in [2] (S. aureus ATCC 29213 sensitive) was above 128 µg/mL; in [3] (S. aureus NCTC 12493 mecA resistant), 128 µg/mL (≈ 348 µM); in test [4] (K. pneumoniae 21856 sensitive), above 128 µg/mL; in test [5] (P. mirabilis NCTC 10975 sensitive), above 128 µg/mL; in test [6] (P. aeruginosa ATCC 27853 sensitive), above 128 µg/mL; in test [7] (S.enteritidis8204 sensitive) it was above 128 µg/mL. Besides, the MIC was above 128 µg/mL with A.baumannii572 sensitive (A.baumannii572 sensitive); above 128 µg/mL in [8]; 64 µg/mL (≈ 174 µM) in test [9] (E. faecalis ATCC 29212 sensitive); 32 µg/mL (≈ 87.1 µM) in test [10] (E. faecalis NCTC 12201 vanA resistant); 64 µg/mL (≈ 174 µM) in test [11] (E. faecalis ATCC 51299 vanB resistant); above 128 µg/mL in test [12] (E. coli ATCC 25922 sensitive).
Take `CCSc1nnc(CCCn2cnc3ccccc32)n1-c1ccccc1` [16a, 1-(3-(5-(Ethylthio)-4-phenyl-4H-1,2,4-triazol-3-yl)propyl)-1H-benzimidazole]: the minimum inhibitory concentration (MIC) is above 128 µg/mL in test [1]; above 128 µg/mL in test [2] (setting [16]); above 128 µg/mL in test [3] (setting [17]); above 128 µg/mL in test [4] (Klebsiella pneumoniae); above 128 µg/mL in test [5] (Proteus mirabilis, NCTC10975); above 128 µg/mL in test [6] (setting [18]). Besides, the MIC (in [7] (Salmonella enterica); in the test with A.baumannii572 sensitive (Acinetobacter baumannii); in test [9] (setting [19]); in [10] (setting [20]); in [11] (setting [21]); in [13]) was above 128 µg/mL in each case. For the same compound, the minimal inhibitory concentration (MIC) in [12] (Escherichia coli, ATCC25922) is above 128 µg/mL; in test [14], at least 128 µg/mL. For the same compound, the negative logarithm of the IC50 (pIC50) is 3.25 on S. pneumonia PheRS and 3.46 against P. aeruginosa PheRS.
With `CCCSc1nnc(CCCn2cnc3ccccc32)n1-c1ccccc1` [16b, 1-(3-(4-Phenyl-5-(propylthio)-4H-1,2,4-triazol-3-yl)propyl)1H-benzimidazole], the minimum inhibitory concentration (MIC) in [1] was above 128 µg/mL. Moreover, the results for the pIC50 against S. pneumonia PheRS and on P. aeruginosa PheRS were 3.41 and 3.43, respectively.
Consider `CCSc1nnc(CCCn2cnc3c(N)ncnc32)n1-c1ccccc1` [17a, 9-(3-(5-(Ethylthio)-4-phenyl-4H-1,2,4-triazol-3-yl)propyl)-9H-purin-6-amine], for which the minimal inhibitory concentration (MIC) was above 128 µg/mL in [1]; above 128 µg/mL in [2] (setting [16]); 128 µg/mL (≈ 336 µM) in test [3] (setting [17]); above 128 µg/mL in [4] (Klebsiella pneumoniae); above 128 µg/mL in test [5] (Proteus mirabilis, NCTC10975); above 128 µg/mL in test [6] (setting [18]). Also, the MIC in [7] (Salmonella enterica) is above 128 µg/mL; against A.baumannii572 sensitive (Acinetobacter baumannii) it was above 128 µg/mL; in test [9] (setting [19]) it was above 128 µg/mL; in test [10] (setting [20]), 64 µg/mL (≈ 168 µM); in test [11] (setting [21]) it was 64 µg/mL (≈ 168 µM); in [12] (Escherichia coli, ATCC25922) it was above 128 µg/mL. The minimal inhibitory concentration (MIC) was 32 to 64 µg/mL (≈ 84.1 to 168 µM) in test [15] and at least 128 µg/mL in [14]. Besides, the values for the pIC50 on S. pneumonia PheRS and at P. aeruginosa PheRS were 3.21 and 3.70, respectively.
On to `CCCSc1nnc(CCCn2cnc3c(N)ncnc32)n1-c1ccccc1` [17b, 9-(3-(4-Phenyl-5-(propylthio)-4H-1,2,4-triazol-3-yl)propyl)-9H-purin-6-amine], for which the MIC in test [1] was above 128 µg/mL; in [2] (setting [16]) it was above 128 µg/mL; in [3] (setting [17]), above 128 µg/mL; in [4] (Klebsiella pneumoniae), above 128 µg/mL; in test [5] (Proteus mirabilis, NCTC10975) it was above 128 µg/mL; in [6] (setting [18]), above 128 µg/mL. The MIC (in [7] (Salmonella enterica); in the test with A.baumannii572 sensitive (Acinetobacter baumannii); in test [9] (setting [19]); in [10] (setting [20]); in [11] (setting [21]); in test [13]) was above 128 µg/mL throughout. Besides, the MIC was above 128 µg/mL in [12] (Escherichia coli, ATCC25922) and at least 128 µg/mL in test [14]. The pIC50 was 3.16 against S. pneumonia PheRS and 3.53 on P. aeruginosa PheRS.
In the case of `CC1(C)S[C@@H]2[C@H](NC(=O)[C@H](N)c3ccccc3)C(=O)N2[C@H]1C(=O)O` [Amp, ampicillin, reference compound], the MIC was 4 µg/mL (≈ 11.4 µM) in test [2] (setting [16]); above 128 µg/mL in test [3] (setting [17]); above 128 µg/mL in [4] (Klebsiella pneumoniae); above 128 µg/mL in test [5] (Proteus mirabilis, NCTC10975); above 128 µg/mL in test [6] (setting [18]); above 128 µg/mL against A.baumannii572 sensitive (Acinetobacter baumannii). Moreover, the values for the MIC in test [10] (setting [20]) and in test [13] were 16 µg/mL (≈ 45.8 µM) and 4 µg/mL (≈ 11.4 µM), respectively.

The values above are taken from paper PMC6959494 (Egyptian journal of chemistry, 2018).
